Assay results pooled from the literature.
Target: Serine/threonine-protein kinase pim-1 (PIM1, Homo sapiens, UniProt P11309)

| Structure (SMILES) | read-out | action | method | tested at | quantity | result |
| --- | --- | --- | --- | --- | --- | --- |
| COc1cc(Nc2cnc(C#N)c(O[C@H](C)CN(C)C)n2)ncc1-c1cnn(C)c1 | enzyme activity | inhibitor | radiometric | 1 µM | remaining activity | 72% |
| CN(C)c1ncnc(-c2ccc3nc(Nc4cc(CN5CCN(C(=O)CC(F)(F)F)CC5)ccn4)[nH]c3c2)c1Cl | cell-free assay | – | competition with immobilised ligand | 1 µM | remaining binding | 100% |
| COc1cc2ncnc(Nc3ccc(Oc4ccccc4)cc3C)c2cc1OC | enzyme activity | inhibitor | – | 1 µM | inhibition | -4% |
| CCN1/C(=C/C(C)=O)Sc2ccc(OC)cc21 | cell-free assay | – | – | 0.5 µM | remaining signal | 17.9% |
| Cc1cnc(NC2CCOCC2)nc1-n1cnc(C(=O)NC(CN)c2cc(F)cc(Cl)c2)c1 (stereo not shown) | enzyme activity | inhibitor | radiometric | 1 µM | remaining activity | 90% |
| CC(=O)Nc1c(C(C)=O)c(=O)n(C)c2nc(-c3ccc(Cl)cc3Cl)c(-c3ccc(Cl)cc3)cc12 | cell-free assay | – | competition with immobilised ligand | 1 µM | remaining binding | 100% |
| Cc1ccc(C(=O)Nc2ccc(CN3CCN(C)CC3)c(C(F)(F)F)c2)cc1C#Cc1cnc2cccnn12 | enzyme activity | inhibitor | – | 23.5 nM | remaining activity | 100% |
| O=C(N[C@H]1CCCCC/C=C\C2C[C@@]2(C(=O)O)NC(=O)[C@@H]2C[C@@H](Oc3ccncc3)CN2C1=O)OC1CCCC1 (stereo partly shown) | binding | – | competition with immobilised ligand | 1 µM | remaining binding | 100% |
| Nc1ncnc2c1ncn2[C@@H]1O[C@H](COP(=O)(O)OP(=O)(O)OP(=O)(O)O)[C@@H](O)[C@H]1O | enzyme activity | substrate | radiometric | – | Km | 48 µM |
| CSc1cccnc1N1CCN(Cc2nc3ccccc3[nH]2)CC1 | cell-free assay | – | competition with immobilised ligand | 1 µM | remaining binding | 100% |
| CNC(=O)c1cc(Oc2ccc(NC(=O)Nc3ccc(Cl)c(C(F)(F)F)c3)cc2)ccn1 | enzyme activity | inhibitor | – | 0.3 µM | inhibition | -2% |
| Cn1cc(Cl)c2c(Oc3c(F)cc(Nc4cc(Cl)nc(N)n4)cc3F)ccnc21 | cell-free assay | – | competition with immobilised ligand | 0.1 µM | remaining binding | 100% |
| CC(C)(C)C(=O)c1sc(NC2CCCCC2)nc1N | enzyme activity | inhibitor | – | 10 µM | remaining activity | 90% |
| CC(C)(C)c1nc(-c2cccc(NS(=O)(=O)c3c(F)cccc3F)c2F)c(-c2ccnc(N)n2)s1 | enzyme activity | inhibitor | radiometric | 1 µM | remaining activity | 109% |
| COc1cc(Nc2c(C#N)cnc3cc(OCCCN4CCN(C)CC4)c(OC)cc23)c(Cl)cc1Cl | cell-free assay | – | – | 0.5 µM | remaining signal | 99.2% |
| Cc1sc(C(=O)NC2COC2)cc1-n1cc(NC(=O)Nc2c(F)cccc2Cl)cn1 | enzyme activity | inhibitor | – | 10 µM | remaining activity | 95.1% |
| Cn1c(=O)n(-c2ccc(C(C)(C)C#N)cc2)c2c3cc(-c4cnc5ccccc5c4)ccc3ncc21 | enzyme activity | inhibitor | – | 10 µM | remaining activity | 92% |
| O=C1CCc2cc(Nc3cc(OC4CCOCC4)c([N+](=O)[O-])cc3Cl)ccc2N1 | cell-free assay | – | competition with immobilised ligand | 1 µM | remaining binding | 96% |
| CCOc1cc(-c2nncn2C)ccc1Nc1ncc2cc(C)nc(NCC(C)(C)C)c2n1 | enzyme activity | inhibitor | FRET | 1 µM | inhibition | < 15% |
